Shown is part of a subset that was picked to be rich in hits.
HUVEC inhibit = inhibitors of human endothelial cell proliferation; HUVEC proliferation, CellTiter-Glo luminescence, 72 h; hits give low values; viability, % at 10 µM (by protocol); actives 1.1% (n = 86,000); AID 648;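 active means viability at or below 30%; inactive means viability above 30%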;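 further: 100% = median luminescence of DMSO-only cell control wells on each plate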
bCat KO growth = beta-catenin-lacking colon tumor cell growth suppression; actives 1.5% (n = 140,000); viability, % at 10 µM; HCT116 beta-catenin knockout viability, CellTiter-Glo, 60 h; hits give low values;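 active means viability at or under a set limit, the compound median less 4 SD, cut at about 6% in these data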;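 further: 0% = Hyamine 1622 control at 20 µM and 100% = untreated cell control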
Lung fibro prol = blocks proliferation of human lung fibroblasts | LL 47 human lung fibroblast viability, ATP luminescence; hits give low values | viability, % at 10 µM | actives 1.1% (n = 85,000) | AID 719;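 active means viability at or below 50% in the single dose screen; inactive means viability above 50%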;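 further: compound exposure lasted 72 h before the ATP readout; 100% = median luminescence of untreated cell-only wells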
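Test system: LL 47 human lung fibroblasts / Quantity: 1,150 cells in each well / Medium: IMEM growth medium with 15% fetal bovine serum / Incubation: 72 h compound exposure at 37 °C after overnight plating / Detection: CellTiter-Glo luminescence measuring cellular ATP / Read-out: % viability versus median cells-only luminescence / Benchmarks: cell-only wells, no compound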
PTEN del growth = suppresses growth of cells with PTEN deletion; viability, % at 10 µM; AID 827; actives 1.2% (n = 140,000); HCT116 PTEN-null viability, CellTiter-Glo, 60 h; hits give low values;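 active means viability at or below a set limit, 4 SD under the median of all tested compounds, cut at about 3.7% in these data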;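 further: PTEN knockout HCT116 line with beta catenin targeted HCT116 as companion control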
H69AR growth 86K = blocks growth of human H69AR lung tumor cells | H69AR lung tumor viability, ATP luminescence, 72 h; hits give low values | actives 6% (n = 85,000) | AID 598 | viability, % at 10 µM;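 active means viability at or below 40%; inactive means viability above 40%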;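 further: multidrug resistant small cell line overexpressing MRP-1 efflux transporter; 100% = mean luminescence of untreated control wells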
An asterisk follows results filed as active.

`Oc1ccc(/C=N/Nc2ncc(Br)cn2)c(O)c1` gave bCat KO growth 6.0* and PTEN del growth 8.
Screening CCc1nnc(NC(=O)CSc2nc3cccnc3n2C2CCCCC2)s1 returned HUVEC inhibit 73, bCat KO growth 75, Lung fibro prol 83, PTEN del growth 77 and H69AR growth 86K 82.
`CNc1nc(OCC(F)(F)F)nc(N2CCN(C34CC5CC(CC(C5)C3)C4)CC2)n1` gave HUVEC inhibit 95, Lung fibro prol 94 and H69AR growth 86K 90.
`CCOC(=O)C(=O)c1cn(C2OCC(OC(C)=O)C(OC(C)=O)C2OC(C)=O)c2ccccc12` (stereo unspecified) gave bCat KO growth 106 and PTEN del growth 99.
`COC(=O)c1ccc(Cl)c(NC(C)=O)c1` gave bCat KO growth 96 and PTEN del growth 93.
`CCC(Sc1nc2cc3c(cc2c(=O)n1Cc1ccco1)OCO3)C(=O)NCCOC` (stereo unspecified) gave HUVEC inhibit 109, bCat KO growth 102, Lung fibro prol 97, PTEN del growth 100 and H69AR growth 86K 88.
For CCOc1ccc(-c2nnc3n2N=C(c2ccc(OC)cc2)CS3)cc1 the results were HUVEC inhibit 97, bCat KO growth 86, Lung fibro prol 85, PTEN del growth 84 and H69AR growth 86K 51.
For Oc1cccc(-c2nc3c4c(ncn3n2)-c2ccccc2CC42CCCC2)c1 the results were bCat KO growth 10 and PTEN del growth 2.4*.
Screening CCCCCCCCNC(C)C(O)c1ccc(SC(C)C)cc1 (stereo unspecified) returned HUVEC inhibit 2.6*, bCat KO growth 1.6*, Lung fibro prol 4.0*, PTEN del growth 1.3* and H69AR growth 86K 1.7*.
For Cc1ccc(-c2c(=O)n(OCc3ccccn3)c3ccccc3[n+]2[O-])cc1 the results were bCat KO growth 115 and PTEN del growth 104.
For CCOC(=O)c1ccc(CC(=O)c2ccc(O)cc2O)o1 the results were HUVEC inhibit 110, bCat KO growth 103, Lung fibro prol 97, PTEN del growth 109 and H69AR growth 86K 87.
Screening CCCc1cc2c(=O)c(-c3ccc4c(c3)OCCO4)coc2cc1OC(=O)c1ccco1 returned HUVEC inhibit 74, bCat KO growth 72, Lung fibro prol 86, PTEN del growth 72 and H69AR growth 86K 40*.
For CC(C)OCCCNC(=O)c1c(N)n(/N=C/c2ccccn2)c2nc3ccccc3nc12 the results were HUVEC inhibit 76, bCat KO growth 61, Lung fibro prol 102, PTEN del growth 53 and H69AR growth 86K 23*.
For CCOC(=O)c1c(NC(=O)CSc2nnnn2-c2ccc3c(c2)OCCO3)sc(C)c1C the results were HUVEC inhibit 93, bCat KO growth 77, Lung fibro prol 87, PTEN del growth 82 and H69AR growth 86K 36*.
`CC(=O)Oc1c(/C=C(\C#N)C(N)=O)[nH]c2ccccc12` gave bCat KO growth 18 and PTEN del growth 13.
N#Cc1ccc(-c2csc(NNC(=O)c3ccc(Br)cc3)n2)cc1 was read as bCat KO growth 2.8* and PTEN del growth 4.
For COc1cccc(C2=CC(c3cc(OC)ccc3OC)n3nnnc3N2)c1 (stereo unspecified) the results were HUVEC inhibit 45, bCat KO growth 26, Lung fibro prol 71, PTEN del growth 28 and H69AR growth 86K 5.4*.
`COC(=O)c1ccc(CSc2nnc(NC(=O)c3cc4c(s3)CCCC4)s2)cc1` gave HUVEC inhibit 78, bCat KO growth 44, Lung fibro prol 106, PTEN del growth 51 and H69AR growth 86K 7.6*.
For c1ccc2sc(N3CCOCC3)nc2c1 the results were HUVEC inhibit 102, bCat KO growth 99, Lung fibro prol 110 and H69AR growth 86K 94.
N#Cc1c(N)nc(SCC(=O)C23CC4CC(CC(C4)C2)C3)c(C#N)c1-c1ccc(Cl)cc1 was read as HUVEC inhibit 53, bCat KO growth 65, Lung fibro prol 77, PTEN del growth 79 and H69AR growth 86K 16*.
O=C1c2ccccc2C(=O)c2c1cccc2N1CCOCC1 was read as bCat KO growth 84 and PTEN del growth 67.
Cc1cc(C)cc(OCC(=O)Nc2ccccc2C(=O)NCc2ccco2)c1 was read as HUVEC inhibit 80, bCat KO growth 94, Lung fibro prol 101, PTEN del growth 92 and H69AR growth 86K 75.
COc1cccc(C(=O)N/N=C(/c2ccccc2)c2ccccn2)c1 was read as bCat KO growth 5.0* and PTEN del growth 1.9*.
For CCN(CC)S(=O)(=O)c1ccc(N2CCN(S(=O)(=O)c3ccccc3C#N)CC2)nc1 the results were HUVEC inhibit 92, bCat KO growth 75, Lung fibro prol 92, PTEN del growth 79 and H69AR growth 86K 38*.
Screening Cc1ccc2cc(CN(CCN3CCCC3)C(=O)Nc3ccccc3)c(=O)[nH]c2c1C returned HUVEC inhibit 78, bCat KO growth 69, Lung fibro prol 98, PTEN del growth 61 and H69AR growth 86K 74.
`CNC1=C(N(C(C)=O)c2ccc(Br)cc2)C(=O)c2ccccc2C1=O` gave bCat KO growth 1.3* and PTEN del growth 1.4*.
`O=C(Sc1nnnn1C1CCCCC1)c1cccs1` gave HUVEC inhibit 106, bCat KO growth 103, PTEN del growth 110 and H69AR growth 86K 35*.
CCN1c2ccccc2NC2C1C(C(C)=O)C(=O)N2c1ccc(Cl)cc1 (stereo unspecified) was read as HUVEC inhibit 54, bCat KO growth 75, Lung fibro prol 79, PTEN del growth 69 and H69AR growth 86K 18*.
For COc1ccccc1NC(=O)N(Cc1ccco1)Cc1cc2ccc(C)c(C)c2[nH]c1=O the results were HUVEC inhibit 59, bCat KO growth 17, Lung fibro prol 55, PTEN del growth 24 and H69AR growth 86K 17*.
Screening COc1ccccc1-c1cc(C(=O)Nc2cc(C)nn2-c2ccccc2)no1 returned HUVEC inhibit 66, bCat KO growth 36, Lung fibro prol 68, PTEN del growth 26 and H69AR growth 86K 27*.
For O=C(O)c1ccc(N/N=C/c2ccc(OC(=O)c3ccccc3Cl)cc2)cc1 the results were bCat KO growth 95 and PTEN del growth 99.
Screening COc1ccc(-c2nn(C)c(=O)c3ccccc23)cc1NC(=O)Cn1nc(C)c2ccccc2c1=O returned HUVEC inhibit 84, bCat KO growth 65, Lung fibro prol 87, PTEN del growth 84 and H69AR growth 86K 3.3*.
`OCCn1c(C(F)(F)F)nc2ccccc21` gave HUVEC inhibit 92, bCat KO growth 1.0*, Lung fibro prol 102, PTEN del growth 0.4* and H69AR growth 86K 97.
Screening CCOC(=O)/C(C#N)=C1\CCCN1CC(N)=S returned bCat KO growth 85 and PTEN del growth 91.

Compound activity as filed in PubChem.
